Results on 13 compounds are retold here after PubChem BioAssay.

Active and inactive are the calls of the source.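 The calls were made as follows, unless noted: active = fluorescence slope after compound addition differing from the mean of all screened samples at 99.7% confidence, in either direction; inactive = the rest.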

One may read the inhibition as the change of the read-out against control, counted positive when it falls.

Assay [1] is described as follows: inhibitors of TNFa-induced NFkB p65 translocation, primary screen, imaging, HUVEC, MLSMR starter and 10KST1 sets (AID 438;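 active = inhibition above 20% together with a positive visual image hit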;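 also: compound added about 3h40 before a 20 min TNFalpha stimulation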;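 as to inhibition: signal is the nuclear over cytoplasmic p65 intensity ratio per well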). The settings on record: HUVEC TNFa-induced p65 nuclear translocation; cell count: measured here: nuclei count (cytotoxicity indicator), at 2.08 µM unless noted; inhibition: at 2 µM, stronger effect = higher value unless noted.
The nature of assay [2]: inhibitors of E-selectin induction by TNFa, primary screen, imaging, HUVEC, immunofluorescence, MLSMR starter and 10KST1 sets (AID 487;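 active = visually confirmed hit in the image check and inhibition above 20%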;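 as to inhibition: signal is fraction of cell area covered by stained E-selectin grains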;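 as to nuclei count: 100% = median nuclei count of all wells on the same plate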). The settings on record: HUVEC TNFalpha-induced E-selectin immunofluorescence imaging, at 2 µM; inhibition: stronger effect = higher value; nuclei count: measured here: cell number, toxicity.
Assay [3] can be described thus: DUSP6 inhibitors restoring Erk phosphorylation by chemical complementation, primary imaging in DUSP6-transfected HeLa (AID 609;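 active = compounds giving at least 50% inhibition in the cell-based MKP-3 phosphatase rescue imaging test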;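 as to inhibition: phospho-Erk level distribution per well compared with pooled transfected vehicle control wells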). The following applies: HeLa MKP-3 transfected, phospho-Erk imaging KS statistic, at 10 µM.
Assay [4] concerns the target Dual specificity protein phosphatase 6 (Homo sapiens) (UniProt Q16828). Described as above. The following applies: HeLa MKP-3 transfected, phospho-Erk imaging KS statistic, at 10 µM, stronger effect = higher value.
The target of assay [5] is Voltage-gated potassium channel subunit beta-2 (Rattus norvegicus) (UniProt P62483). Nature of the assay: KvBeta enzyme negative modulators, primary screen, biochemical, NADPH fluorescence (AID 622;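 active = fluorescence slope higher than the sample average by over 3 SD, cut at about -0.22 in these data, passing the limit was not always enough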;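 also: slope of raw intensity against log time taken from 70 to 1610 s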). The settings on record: recombinant KvBeta, 4-cyanobenzaldehyde reduction, at 10 µM, stronger effect = higher value.
The target is the same in assay [6]. Nature of the assay: KvBeta positive modulators, primary screen, biochemical, NADPH fluorescence (AID 623;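 active = NADPH fluorescence slope more negative than the mean of all samples by about 3 SD, 99.7% confidence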;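 also: fluorescence intensity change per second fitted from 20 to 320 s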). The following applies: Recombinant KvBeta, NADPH fluorescence decrease slope, 10 min; at 10 µM; stronger effect = lower value.
The target of assay [7] is Alpha-2C adrenergic receptor (Homo sapiens) (UniProt P18825). Nature of the assay: modulators of alpha2C/GIRK thallium flux, primary screen, cell-based, HEK293 alpha2C/GIRK1/2 (AID 624).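 Also: slope of fluorescence ratio to pre-addition baseline per second over 15 to 24 s.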 The settings on record: thallium flux BTC fluorescence, at 10 µM, actives lie on both sides.
Assay [8] can be described thus: inhibitors of larval lipid processing in zebrafish, primary screen, whole organism, PED6 fluorescence, gall bladder and intestine (AID 686;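 active = a full or partial loss of lipid-probe fluorescence in the fish gall bladder, intestine or both, judged by eye; inactive = no fluorescence loss, or compound toxic to the fish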;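 also: larvae 5 to 7 days old with five fish per well; signal comes from phospholipase A2 cleavage of quenched PED6 carried via bile; overnight exposure to compound and PED6 before scoring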). The settings on record: Zebrafish larvae PED6 lipid processing, fluorescence scoring. Put shortly:
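System: live zebrafish larvae aged 5-7 days, whole organism; measure: graded gall bladder and intestinal fluorescence inhibition per well; incubation: overnight exposure; reagent: ingested quenched lipid PED6 at 100 nM; signal: By-eye fluorescence microscopy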

Assay [9] is described as follows: inhibitors of Chlamydomonas gravitaxis, primary screen, whole organism, Chlamydomonas reinhardtii, WT vs cilia-less mutant, absorbance, 96-well (AID 463189;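 active = inhibition at or above 50% relative to wild type and mutant plate controls; inactive = inhibition below 50%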;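 also: 0% = wild type cc124 cells in DMSO and 100% = ciliumless bld1 mutant cells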). The following applies: OD600 absorbance, 2 days, at 10 µM, stronger effect = higher value.
Where [10] appears, read: measured here: cell density z-score.
Where [11] appears, read: measured here: nuclear c-Myc green intensity z-score.
Setting [12] is: measured here: nuclear pErk red intensity z-score, stronger effect = higher value.

Sequence of Alpha-2C adrenergic receptor (Homo sapiens) (P18825 whole entry, looked up): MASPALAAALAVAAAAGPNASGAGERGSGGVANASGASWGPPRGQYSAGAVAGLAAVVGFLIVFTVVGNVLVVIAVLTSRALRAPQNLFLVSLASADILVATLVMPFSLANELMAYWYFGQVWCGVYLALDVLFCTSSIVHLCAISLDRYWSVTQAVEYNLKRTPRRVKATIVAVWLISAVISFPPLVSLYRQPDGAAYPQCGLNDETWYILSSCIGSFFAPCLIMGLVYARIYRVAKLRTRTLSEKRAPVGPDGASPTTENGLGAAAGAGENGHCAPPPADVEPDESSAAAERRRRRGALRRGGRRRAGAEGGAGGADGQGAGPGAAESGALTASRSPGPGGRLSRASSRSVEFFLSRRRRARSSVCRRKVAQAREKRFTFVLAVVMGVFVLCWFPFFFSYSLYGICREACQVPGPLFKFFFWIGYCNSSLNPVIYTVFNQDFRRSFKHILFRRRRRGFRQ
Sequence of Voltage-gated potassium channel subunit beta-2 (Rattus norvegicus) (P62483 whole entry, looked up): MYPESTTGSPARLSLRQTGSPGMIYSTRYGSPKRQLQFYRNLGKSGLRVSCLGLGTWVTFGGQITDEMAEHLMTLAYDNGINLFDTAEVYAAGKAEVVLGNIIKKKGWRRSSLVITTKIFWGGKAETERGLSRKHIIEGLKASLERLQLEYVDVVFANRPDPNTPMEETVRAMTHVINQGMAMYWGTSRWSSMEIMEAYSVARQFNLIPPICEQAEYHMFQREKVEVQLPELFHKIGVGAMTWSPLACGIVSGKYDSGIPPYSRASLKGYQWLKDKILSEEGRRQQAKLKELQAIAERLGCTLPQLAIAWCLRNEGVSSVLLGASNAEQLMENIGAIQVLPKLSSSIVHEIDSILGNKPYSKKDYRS
Sequence of Dual specificity protein phosphatase 6 (Homo sapiens) (Q16828 whole entry, looked up): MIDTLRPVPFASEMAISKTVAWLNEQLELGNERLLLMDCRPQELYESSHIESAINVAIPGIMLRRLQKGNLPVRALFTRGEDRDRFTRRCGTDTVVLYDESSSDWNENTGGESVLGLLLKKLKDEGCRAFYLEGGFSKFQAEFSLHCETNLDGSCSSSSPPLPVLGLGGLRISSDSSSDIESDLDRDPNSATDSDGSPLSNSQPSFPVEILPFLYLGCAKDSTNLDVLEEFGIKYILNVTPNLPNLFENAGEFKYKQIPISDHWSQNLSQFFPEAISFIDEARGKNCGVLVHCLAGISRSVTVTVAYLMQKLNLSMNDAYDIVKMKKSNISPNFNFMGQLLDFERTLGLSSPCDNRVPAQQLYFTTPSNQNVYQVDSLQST

Compound `O=c1[nH]c2ccccc2c(=O)n1-c1cccc(Cl)c1` returned a cell count in assay [1] of 545. In addition, the inhibition is -5.4% (inactive) in [1], 40% (inactive) in [2], -18.6% (inactive) in assay [4] and 11.1% (inactive) in assay [9]. The compound further registered a nuclei count in [2] of 129%. The results for the z-score in assay [3] (setting [10]), in assay [3] (setting [11]) and in assay [3] (setting [12]) were -1.11, 2.35 and 0.728, respectively. Besides, the fluorescence slope in assay [5] was -0.461 (inactive). In addition, the NADPH fluorescence slope in assay [6] was -7e-06 (inactive). Besides, in assay [7], the slope was 0.00622 (inactive). Further, the call in [8] was inactive.

`CCCCSP1(=S)NCCCO1` (centres undefined): the cell count in assay [1] came to 490. The inhibition is -12.8% (inactive) in [1], -2.8% (inactive) in assay [2], 9.39% (inactive) in [4] and 18.8% (inactive) in [9]. Moreover, in [2], the nuclei count was determined as 116%. The z-score in assay [3] (setting [10]) was 0.851; in [3] (setting [11]), -1.48; in [3] (setting [12]), -1.55. Moreover, the fluorescence slope in [5] was -0.465 (inactive). The NADPH fluorescence slope in assay [6] is -0.000374 (inactive). Moreover, the slope in assay [7] was 0.00445 (inactive). The call in [8] was inactive.

The compound `CCOc1ccc(Cc2c(O)[nH]c(=O)[nH]c2=O)cc1` came in with a cell count in assay [1] of 618. Also, the inhibition is -8.4% (inactive) in [1], -94.6% (inactive) in assay [2], 3.56% (inactive) in [4] and 18.5% (inactive) in assay [9]. In assay [2], this compound returned a nuclei count of 180%. Besides, the values for the z-score in assay [3] (setting [10]), in assay [3] (setting [11]) and in [3] (setting [12]) were -2.58, 1.33 and 1.61, respectively. The fluorescence slope in assay [5] is -0.34 (inactive). In assay [6], the NADPH fluorescence slope was -3.4e-06 (inactive). For the same compound, the slope in assay [7] is 0.00464 (inactive). In assay [8], the compound was called inactive.

In assay [1], `COc1cc2[nH]c(=O)n(-c3cccc(Cl)c3)c(=O)c2cc1OC` returned a cell count of 636. Further, the inhibition in assay [1] is -0.6% (inactive); in assay [2] it was -128% (inactive); in [4], -1.12% (inactive); in assay [9], -6.85% (inactive). The compound also came in with a nuclei count in [2] of 159%. In addition, the figures for the z-score in assay [3] (setting [10]), in assay [3] (setting [11]) and in assay [3] (setting [12]) were 0.96, -1.11 and 1.07, respectively. Further, the fluorescence slope in [5] is -0.467 (inactive). Besides, the NADPH fluorescence slope in assay [6] is -0.000203 (inactive). In addition, the slope in assay [7] is 0.00492 (inactive). In addition, the compound was called inactive in [8].

Turning to `CC(=O)OC1(Cc2ccccc2)CN2CCC1c1ccccc12` (centres undefined), the cell count in [1] was 574. The inhibition in assay [1] was -15.2% (inactive); in [2], -118% (inactive); in [4], -9.91% (inactive); in [9], 14.3% (inactive). In assay [2], this compound came in with a nuclei count of 130%. For the same compound, the z-score in [3] (setting [10]) is 0.311; in assay [3] (setting [11]), -0.615; in assay [3] (setting [12]), 0.994. Besides, the fluorescence slope in assay [5] is -0.516 (inactive). The NADPH fluorescence slope in [6] is -4e-05 (inactive). The slope in assay [7] is 0.00421 (inactive). Also, in [8], the result was inactive.

With `O=c1[nH]c(=O)n(Cc2ccco2)c(O)c1C=NCCN1CCOCC1`, the cell count in assay [1] was 680. The inhibition in assay [1] was -12.4% (inactive); in assay [2] it was -84.8% (inactive); in assay [4] it was -8.95% (inactive); in [9], -10.1% (inactive). In addition, the nuclei count in [2] is 179%. In addition, the z-score in [3] (setting [10]) was 0.97; in assay [3] (setting [11]) it was -1.61; in assay [3] (setting [12]) it was 0.194. Further, the fluorescence slope in assay [5] is -0.384 (inactive). The NADPH fluorescence slope in assay [6] was -2.1e-05 (inactive). Further, the slope in assay [7] is 0.00707 (inactive). In assay [8], the result was inactive.

Take `CCCSP1(=S)NCCCO1` (centres undefined): the cell count in assay [1] turned out to be 455. In addition, the inhibition in assay [1] was -11.8% (inactive); in assay [2], -157% (inactive); in assay [4], -2.07% (inactive); in assay [9], 20.8% (inactive). In assay [2], the nuclei count is 122%. The z-score in assay [3] (setting [10]) is 0.345; in [3] (setting [11]), -0.499; in [3] (setting [12]), -0.356. Moreover, the fluorescence slope in [5] is -0.54 (inactive). Besides, the NADPH fluorescence slope in assay [6] is -7.2e-05 (inactive). For the same compound, in assay [7], the slope is 0.00464 (inactive). For the same compound, the call in assay [8] was inactive.

As to `OC(Cc1ccccc1)(c1ccccc1)C1CN2CCC1CC2` (centres undefined), the cell count in [1] amounted to 556. In addition, the inhibition was -8.4% (inactive) in [1], -124% (inactive) in assay [2], 1.98% (inactive) in [4] and 0.812% (inactive) in [9]. Besides, the nuclei count in assay [2] turned out to be 130%. In addition, the z-score in assay [3] (setting [10]) came out at 0.0962; in assay [3] (setting [11]), 1.34; in assay [3] (setting [12]), 0.286. Further, the fluorescence slope in [5] is -0.512 (inactive). For the same compound, in assay [6], the NADPH fluorescence slope was -2.1e-05 (inactive). Also, the slope in assay [7] was 0.00546 (inactive). The call in assay [8] was inactive.

On to `C=CCn1c(O)c(C=Nc2ccc(N(CC)CC)cc2)c(=O)[nH]c1=O`, for which the cell count in assay [1] is 321. Further, the inhibition in assay [1] was 4.1% (inactive); in [2], -65.7% (inactive); in assay [4] it was -1.75% (inactive); in [9], 25.3% (inactive). This compound also showed a nuclei count in assay [2] of 88.8%. Also, the z-score in [3] (setting [10]) is -1.25; in assay [3] (setting [11]), 0.816; in [3] (setting [12]), -0.799. Also, the fluorescence slope in assay [5] was -0.321 (inactive). In addition, the NADPH fluorescence slope in assay [6] is -6.9e-05 (inactive). Moreover, the slope in assay [7] is 0.00606 (inactive). Besides, the result in assay [8] was inactive.

In [1], `O=C1c2ccccc2C(=O)N1Cc1nc2ccccc2c(=O)n1-c1cccnc1` had a cell count of 485. For the same compound, the inhibition is -17.5% (inactive) in assay [1], 13.6% (inactive) in [2], -4.27% (inactive) in [4] and 6.55% (inactive) in assay [9]. For the same compound, the nuclei count in assay [2] is 113%. The z-score in assay [3] (setting [10]) is -1.74; in assay [3] (setting [11]), -0.21; in [3] (setting [12]) it was 1.85. Also, the fluorescence slope in assay [5] is -0.469 (inactive). Moreover, the NADPH fluorescence slope in [6] was -1.2e-05 (inactive). The slope in assay [7] is 0.00521 (inactive). In addition, in assay [8], the outcome was inactive.

With `CCN(CC)c1ccc(N=Cc2c(O)n(-c3cc(OC)ccc3OC)c(=O)[nH]c2=O)cc1`, the cell count in [1] was 462. Further, the inhibition in [1] was 2.1% (inactive); in assay [2], -25.3% (inactive); in [4] it was 16.8% (inactive); in assay [9], 34.9% (inactive). This compound also yielded a nuclei count in assay [2] of 172%. Also, the z-score was -0.53 in [3] (setting [10]), 0.14 in assay [3] (setting [11]) and 0.193 in [3] (setting [12]). The fluorescence slope in assay [5] is -0.37 (inactive). For the same compound, the NADPH fluorescence slope in assay [6] was -5.8e-05 (inactive). In assay [7], the slope is 0.00328 (inactive). For the same compound, in assay [8], the compound was classed as inactive.

`COCCOC(=O)c1c(N)n(Cc2ccco2)c2nc3ccccc3nc12` displayed a cell count in assay [1] of 431. Moreover, the inhibition in assay [1] is -13% (inactive); in assay [2], -107% (inactive); in assay [4] it was 0.671% (inactive); in assay [9], 15% (inactive). In addition, in assay [2], the nuclei count worked out at 162%. The results for the z-score in [3] (setting [10]), in [3] (setting [11]) and in assay [3] (setting [12]) were 0.196, -0.0973 and 1.79, respectively. For the same compound, the fluorescence slope in assay [5] is -0.0308 (inactive). Moreover, the NADPH fluorescence slope in [6] was -7.2e-06 (inactive). Besides, the slope in assay [7] was 0.00535 (inactive). For the same compound, the result in assay [8] was inactive.

As for `CCCCC1(CN2CCCC2=O)C(=O)NC(=O)NC1=O`, the cell count in assay [1] is 325. The inhibition in assay [1] is -24.8% (inactive); in assay [2], -135% (inactive); in assay [4], 3.5% (inactive); in assay [9], 32.8% (inactive). This compound also gave a nuclei count in assay [2] of 118%. The z-score in assay [3] (setting [10]) is 0.342; in assay [3] (setting [11]), -1.01; in [3] (setting [12]), -1.02. Moreover, in assay [5], the fluorescence slope is -0.467 (inactive). In addition, the NADPH fluorescence slope in [6] is 1.5e-05 (inactive). Also, the slope in assay [7] was 0.00649 (inactive). In addition, the compound was called inactive in assay [8].
